Test: Toxicity liver stage against HepG2, at 10uM
Format: cell-based
Parameters: test concentration 10 uM, cell line HepG2-A16-CD81EGFP
Conditions: human, HepG2-A16-CD81EGFP cells; read-out: INHIBITION
How it was run: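 Uninfected HepG2-A16-CD81EGFP cells, 3 × 10^3 per well, 1536-well, plated on prespotted compound at 10 μM final, parasite-free screening media added to match infected plates; puromycin 10 μM positive, DMSO 0.5% negative; run in parallel with 48 h PbLuc assay at 37 °C, 5% CO2; viability by CellTiter-Glo luminescence, normalized to controls.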

Row | SMILES | cytotoxicity at 10 µM [%]
1 | COc1ccnc(N2CCc3ccc(OC(F)F)cc3C2)n1 | -4.32
2 | O=C(c1cccc(OC2CCCC2)c1)N1CCCC(n2cncn2)C1 (centres undefined) | -10.3
3 | Cc1ccsc1CN1CC2(CCN(C(=O)C3CC3)CC2)CC1C(=O)O (centres undefined) | 3.24
4 | Cn1cnc2c1CCN(Cc1cccc(C(=O)N3CCCCC3)c1)C2 | -2.75
5 | O=S(=O)(C1CC1)N1C[C@@H]2CN(Cc3ccoc3)CCO[C@@H]2C1 | -142
6 | CCCN1CCCn2c(nc(CNC(=O)c3ccsc3)cc2=O)C1 | 6.89
7 | CN(Cc1ccoc1)C(=O)C1(Oc2ccc(Cl)cc2)CCNCC1 | 5.73
8 | CC(C)(C)C(=O)NS(=O)(=O)c1ccc(C#N)c(C(F)(F)F)c1 | 1.38
9 | Cc1nc(C)n(C2CCCN(C(=O)CCCOc3ccccc3)C2)n1 (centres undefined) | -12.7
10 | O=C(C1CCCOC1)N1CCCc2ccccc21 (centres undefined) | 10.1
11 | c1ccc(OCCCN2CCOC(CNc3cccnn3)C2)cc1 (centres undefined) | -0.906
12 | Cc1cc(-n2cccn2)ccc1CN1CCOCC(CN(C)C)C1 (centres undefined) | -38.2
13 | O=C(Cc1ccncc1)N1C[C@H]2CC[C@@H](C1)N(Cc1ccccc1)C2=O | 5.79
14 | CC(C)CNc1cc(-c2c[nH]nc2C2CCN(C(=O)C3CC3)C2)ccn1 (centres undefined) | 83.8
15 | CNC(=O)C1CN(c2cc(C)ncn2)CCN1Cc1ccccc1 (centres undefined) | 10
16 | CCN(CCOC)C(=O)c1ccc2c(c1)nc(N1CC[C@H](O)C1)n2C | -2.96
17 | Cc1ccccc1C(=O)N1Cc2c(Cn3ccnc3)nn(C)c2C1 | -72.1
18 | c1ccc(NCc2cn3c(n2)CNCC3)nc1 | 9.28
19 | CCNC(=O)[C@@H]1C[C@H](N)CN1C(=O)CCc1ccc(C)c(C)c1 | 3.45
20 | COc1ccc(F)c(F)c1C(=O)N1C[C@@H](CN(C)CCO)[C@@H](CO)C1 | -1.02
21 | COc1cccc(OCC(=O)NS(=O)(=O)c2cccnc2)c1 | -12.1
22 | CCN(C)S(=O)(=O)NCC(O)c1cc2ccccc2s1 (centres undefined) | -8.26

Row | SMILES | cytotoxicity at 10 µM [%]
23 | Cc1ccc(S(C)(=O)=O)cc1C(=O)N(C)Cc1ccco1 | 0.0194
24 | COc1ccc(CCc2nnc(NC(=O)C3CC34CCC4)s2)cc1OC (centres undefined) | -0.095
25 | CS(=O)(=O)N1CCCC(C(=O)Nc2cnn(COCC(F)(F)F)c2)C1 (centres undefined) | -11.5
26 | CCc1c(C)nc(C)nc1N1CCC(NCCSc2nnnn2C)CC1 | -15.9
27 | Cc1nc(C)n(C2CCCN(C(=O)c3csc(C(C)C)n3)C2)n1 (centres undefined) | -1.72
28 | CC(CNC(=O)Nc1ccc(F)cc1Br)N1CCOCC1 (centres undefined) | 9.21
29 | O=C(NCC(O)(c1ccco1)C1CC1)c1ccccc1F (centres undefined) | -1.16
30 | Cc1cc(Nc2cnccn2)cc(C2CCCNC2)n1 (centres undefined) | 4.75
31 | Cn1ccc(CN2CCC(COC3CCCC3)CC2)cc1=O | -1.68
32 | CCCn1nc(C)c(-c2cncn2CC2(N(C)C)CCC(C)CC2)c1C (centres undefined) | 9.35
33 | COc1cc(C(=O)NC2COc3ccccc3C2)ccc1OCC(N)=O (centres undefined) | -22.8
34 | COc1ccc(NC(=O)NCc2ccnc(N(C)C)c2)cn1 | -8.6
35 | COc1ccc(CNCc2cc(Br)c3c(c2)OCO3)cc1 | 12.1
36 | CCC=C(C)C(=O)N1CSCC1C(=O)N(C)CCc1ccncc1 (centres undefined) | -9.72
37 | CN(Cc1ccsc1)C(=O)c1n[nH]c(N)c1-c1ccccc1 | -6.27
38 | Cc1nn(C)c2nc3c(c(C(=O)/N=c4\[nH]nc(C(C)C)s4)c12)CCC3 | -2.25
39 | Fc1cnc(N2CCC3(CCCN(c4nncs4)C3)C2)nc1 (centres undefined) | 2.15
40 | CS(=O)(=O)NCc1nnc2n1CCN(CC1CC1)C2 | -0.285
41 | CCc1nc(CN2CCCN(c3nn4cc(C)nc4s3)CC2)no1 | -14.7
42 | CC1=N[C@@]2(CC[C@@H]3CN(S(=O)(=O)CC(C)C)C[C@@H]32)C(=O)N1CC(C)C | -1.34
43 | Cc1cc2nc(CO[C@H]3CN(C4CCCCC4)C[C@H]3F)[nH]c2cc1C | -17.5
44 | Cc1ccc(NC2CCN(C(=O)c3c(C)oc(C)c3C)CC2)nn1 | -2.4

Row | SMILES | cytotoxicity at 10 µM [%]
45 | c1ccc(COC[C@H]2CC[C@H]3[C@H](CCN3Cc3cccs3)O2)nc1 | -85
46 | O=C(Cc1ccc2c(c1)CCC2)NCCNc1cnccn1 | -0.037
47 | CCNC(c1ccc(F)cc1)c1cccnc1 (centres undefined) | 2.73
48 | CN(C)S(=O)(=O)N1CC[C@]2(O)CCN(c3nccs3)C[C@@H]2C1 | -13
49 | Cc1noc([C@@H]2C[C@H]3OCC[C@H]3N(S(=O)(=O)c3ccccc3)C2)n1 | -126
50 | COc1ccc2c(c1)NC(=O)C2OC(=O)CC(C)(C)C (centres undefined) | 2.41
51 | NC(=O)COc1cccc(C(=O)N2CCCC(n3cccn3)C2)c1 (centres undefined) | -4.86
52 | CC(C)NC(=O)[C@H]1C[C@@H]2[C@@H](C1)OCCN2Cc1nccs1 | 6.1
53 | O=C(CN1CCCCC1Cn1cncn1)Nc1ccncc1 (centres undefined) | 11.2
54 | O=S1(=O)C[C@@H]2[C@H](C1)N(Cc1ncc[nH]1)CCN2CC1CC1 | -7.18
55 | Cc1nc(O)cc([C@@H]2CN(C(=O)C3CC3)C[C@H]2c2ccccc2F)n1 | 4.95
56 | CC(C)NC(=O)c1nc(COc2ccc3c(c2)OCO3)no1 | -1.11
57 | CN1CCCN(C(=O)NCc2cccnc2-n2cccn2)CC1 | -17.9
58 | O=C(c1cnccn1)N1CC[C@H]2C[C@@H](c3ccncn3)O[C@@H]2C1 | -78.5
59 | COC1CN(C(=O)CC2CCCC2)CCC(=O)N(C)c2ccccc21 (centres undefined) | -32.8
60 | COCCN(C(=O)c1ccn(-c2ccc(OC)cc2)n1)C(C)C(N)=O (centres undefined) | 0.337
61 | CN(Cc1cccnc1)C1CC2(CCN(c3ncc(F)cn3)CC2)C1 | 18
62 | CC(=O)N1CCC2(CCN(Cc3ccccn3)C2=O)C1 (centres undefined) | 0.0869
63 | COc1cc(Cl)ccc1C(=O)NCc1n[nH]c(C)n1 | -4.07
64 | Cc1nn(C)c2c(NCCn3cccn3)ncnc12 | -1.26
65 | COc1cccc(OCCNS(=O)(=O)Cc2ccccc2)c1 | -15.7
66 | CNC(=O)c1ccc(CNCc2ccc(SC)c(OC)c2)cc1 | 0.838

Row | SMILES | cytotoxicity at 10 µM [%]
67 | COCCC(=O)N1CCCC(CCc2ccc(F)c(F)c2)C1 (centres undefined) | -2.59
68 | CN(CC(=O)N1CCCC1c1noc(C2CC2)n1)Cc1ccccc1 (centres undefined) | -5.09
69 | CNc1ncc(CN(C)C(=O)c2ccccc2C2CCNC2)cn1 (centres undefined) | 0.272
70 | CCOC(=O)CC(c1ccc(OC)c(OC)c1)c1c(O)n[nH]c1C (centres undefined) | 1.64
71 | Cc1cnn(C2CN(C(C)c3nc(-c4ccccc4)no3)C2)c1 (centres undefined) | -2.21
72 | Cn1cc(C(=O)CC2CCCN2C(=O)c2ccncc2F)cn1 (centres undefined) | 0.555
73 | CCN1CCNC(=O)C12CCN(S(=O)(=O)c1ccc(F)cc1)CC2 | 1.17
74 | Cn1cccc1C(=O)N1CC[C@@H]2[C@@H]1CC(=O)N2CCN1CCOCC1 | -7.41
75 | Cc1cc(C(=O)N2CC(O)CO2)c2cccc(C)c2n1 (centres undefined) | 7.13
76 | c1ccc(Cc2noc(CN3CCCCC3Cn3cccn3)n2)cc1 (centres undefined) | -0.945
77 | Cc1nc(CO[C@@H]2CN(Cc3cccnc3)[C@@H]3COC[C@@H]32)cs1 | 5.05
78 | CN1CCC(n2nc(Cc3cccs3)nc2-c2ccncc2)CC1 | -7.76
79 | CNS(=O)(=O)Cc1ccc(CNC(=O)Nc2cccnc2)cc1 | 0.684
80 | COc1coc(C(=O)Nc2nc(-c3ccccn3)cs2)cc1=O | 7.31
81 | c1ccc(-c2ccc3nc(C4CCN(CC5CC5)CC4)nn3c2)cc1 | -7.32
82 | Cc1nnc([C@@H]2C[C@H]3CN(C(=O)c4c(C)noc4C)C[C@H]3O2)[nH]1 | 15.2
83 | Cc1ccc(CNCC2Cn3nncc3CO2)o1 (centres undefined) | -113
84 | CCC(C)N(Cc1ccncc1)C(=O)CCC(=O)OC (centres undefined) | -14.5
85 | CCc1nnsc1C(=O)NCc1nnc2n1CCCCC2 | 0.136
86 | O=C(NCC1COCCO1)c1csc(Cc2ccccc2)n1 (centres undefined) | -0.857
87 | O=C1Nc2ccccc2CNC12CCN(CC1CC1)CC2 | 6.03
88 | CC(C)(C)C(=O)NCCNc1cc(N2CCCC2)ncn1 | -43

Row | SMILES | cytotoxicity at 10 µM [%]
89 | CC(C)(C)CNC(=O)CNC(=O)C1CC1 | -1.15
90 | O=C(NC[C@H]1C[C@@H]2CCN1C[C@@H]2CN1CCOCC1)Nc1ccsc1 | 1.03
91 | COCCNS(=O)(=O)c1cccc2c1CN(C(=O)c1cc(C)on1)CC2 | 1.63
92 | O=C(NCc1ccc(CN2CCCCC2)cc1)Nc1cccnc1 | 74.5
93 | CN(C)C(=O)C1CN(Cc2ccccn2)CCN(S(C)(=O)=O)C1 (centres undefined) | 26.9
94 | Cc1ccc(C)c(Oc2ccc(CNC(=O)C3CNC(=O)N3)cn2)c1 (centres undefined) | 0.577
95 | CNc1cc(C)nc(C2COCCN2CCc2ccccc2)n1 (centres undefined) | 2.52
96 | CN(c1ccncn1)C1CC2(CCN(C(=O)c3cncs3)C2)C1 (centres undefined) | -8.13
97 | CN(CCc1cccc2ccccc12)Cc1nc(N)nc(N(C)C)n1 | 4.19
98 | Cc1nc(CC(C)C)sc1C(=O)N1CCC1 | 15.8
99 | OCCN1CCC(CNCc2ccc(N3CCCCC3)cc2)CC1 | -3
100 | O=C1CC2(CCSC2)C(=O)N1CCCc1ccccc1 (centres undefined) | 6.43
101 | COCCSc1ccc(-n2ccnc2)nn1 | 6.11
102 | CSc1ncc(CNC(C)c2cnn(-c3ccc(F)cc3F)c2C)cn1 (centres undefined) | 2.77
103 | Cc1ccc(CN2CC3(CCN(C(=O)Cc4ccc(Cl)cc4)C3)C2)o1 | 6.11
104 | CC1CCN(C(=O)CSCc2noc(C(C)C)n2)CC1 | 1.4
105 | O=C(NCCC(O)c1ccco1)c1ccco1 (centres undefined) | 7.94
106 | O=C(NCC1CCOC1)c1csc(-c2ccc(F)cc2)n1 (centres undefined) | -3.06
107 | Cc1c(C(=O)NCC(C)(C)S(C)(=O)=O)cccc1-c1ccccn1 | 2.07
108 | CN1CCCC(Cc2ccnc3ccncc23)CC1 (centres undefined) | -0.336
109 | CN(Cc1ccco1)[C@@H]1CN(Cc2nccn2C)[C@@H]2CCCO[C@H]12 | -67.9

Source: ChEMBL document CHEMBL4513216, “Probing the Open Global Health Chemical Diversity Library for Multistage-Active Starting Points for Next-Generation Antimalarials” (ACS Infect Dis, 2020)
